# The list is not random: actives were taken first. Their share in the collection is about 2%.
# PLCg1 inh = inhibitors of human phospholipase C gamma1; purified PLC-gamma1, fluorogenic substrate, fluorescence; inhibition, % at 12.2 µM; 370,000 compounds, 0.84% hits; AID 720700; in the data active = inhibition above about 9.5%
# Target sequence (P19174 whole entry, looked up): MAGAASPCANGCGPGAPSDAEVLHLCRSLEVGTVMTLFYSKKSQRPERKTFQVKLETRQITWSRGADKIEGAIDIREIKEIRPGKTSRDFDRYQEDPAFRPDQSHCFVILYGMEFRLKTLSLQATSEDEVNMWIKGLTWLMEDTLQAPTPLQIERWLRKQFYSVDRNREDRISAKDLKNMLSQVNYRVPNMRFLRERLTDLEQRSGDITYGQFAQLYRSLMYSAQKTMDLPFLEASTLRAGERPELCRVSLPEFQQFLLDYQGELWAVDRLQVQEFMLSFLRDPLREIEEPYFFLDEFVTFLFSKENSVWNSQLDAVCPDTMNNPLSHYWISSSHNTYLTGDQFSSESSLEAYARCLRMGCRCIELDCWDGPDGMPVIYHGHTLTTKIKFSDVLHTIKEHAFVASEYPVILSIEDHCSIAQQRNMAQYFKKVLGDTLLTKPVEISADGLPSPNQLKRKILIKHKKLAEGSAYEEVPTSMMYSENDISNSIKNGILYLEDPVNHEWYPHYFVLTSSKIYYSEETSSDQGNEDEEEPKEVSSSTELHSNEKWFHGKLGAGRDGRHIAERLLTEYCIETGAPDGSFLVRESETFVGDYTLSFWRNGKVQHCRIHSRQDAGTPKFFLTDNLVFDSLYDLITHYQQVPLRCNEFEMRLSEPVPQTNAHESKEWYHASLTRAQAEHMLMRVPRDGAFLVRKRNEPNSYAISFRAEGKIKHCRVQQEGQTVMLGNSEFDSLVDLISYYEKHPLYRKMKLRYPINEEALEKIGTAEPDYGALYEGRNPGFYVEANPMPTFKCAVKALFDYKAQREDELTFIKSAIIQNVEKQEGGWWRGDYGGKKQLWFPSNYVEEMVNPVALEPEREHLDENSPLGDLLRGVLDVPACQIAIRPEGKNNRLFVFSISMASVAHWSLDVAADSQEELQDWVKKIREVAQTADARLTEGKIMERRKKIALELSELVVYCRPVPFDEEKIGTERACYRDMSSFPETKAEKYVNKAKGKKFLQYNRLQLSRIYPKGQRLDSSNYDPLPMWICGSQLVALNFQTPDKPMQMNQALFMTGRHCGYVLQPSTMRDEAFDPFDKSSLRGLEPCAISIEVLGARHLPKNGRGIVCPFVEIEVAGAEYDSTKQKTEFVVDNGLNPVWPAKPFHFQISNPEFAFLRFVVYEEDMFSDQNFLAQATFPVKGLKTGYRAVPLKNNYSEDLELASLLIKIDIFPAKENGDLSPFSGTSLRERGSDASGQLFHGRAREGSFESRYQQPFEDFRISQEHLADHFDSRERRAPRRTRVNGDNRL
# IMP-1 inh-1 = inhibitors of Pseudomonas aeruginosa IMP-1 metallo-beta-lactamase; purified IMP-1, nitrocefin hydrolysis, epi-absorbance fluorescence; inhibition, % at 5.6 µM; 290,000 compounds, 0.45% hits; AID 1556;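 active = inhibition above the mean plus 3 SD of all compounds in the same screening run, cut at about 4.5% in these data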
#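 Material – recombinant IMP-1 enzyme, purified · Amount – IMP-1 0.2 nM before substrate addition · Medium – HEPES buffer pH 7.1 with ZnSO4 and Brij 35 · Timing – 25 °C, 15 min preincubation, 25 min reaction · Measured by – plate fluorescence quenching by hydrolysis product, ex 480/em 530 nm · Read-out – percent enzyme inhibition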
# VIM-2 inh = inhibitors of Pseudomonas aeruginosa VIM-2 metallo-beta-lactamase. purified VIM-2, nitrocefin hydrolysis, epi-absorbance fluorescence. inhibition, % at 5.6 µM. 290,000 compounds, 0.89% hits. AID 1527;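 active = inhibition above the mean of all tested compounds plus 3 SD, cutoff set per screening run, cut at about 7.5% in these data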;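 note: red hydrolysis product quenches plate fluorescence so inhibitors raise well fluorescence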
# PLCb3 inh = PLC-beta3 (human) inhibition, primary screen | 370,000 compounds, 0.18% hits | Q01970 | inhibition, % at 12.2 µM | Purified PLC-beta3, fluorogenic substrate, fluorescence | AID 720704; in the data active = inhibition above about 11%
# PvdQ acylase = P. aeruginosa PvdQ acylase inhibition; purified PvdQ acylase, fluorescence plate reader; 340,000 compounds, 0.063% hits; inhibition, % at 10 µM; in the data active = inhibition above about 30%, passing the limit was not always enough
# IMP-1 inh-2 = blocks IMP-1 metallo-beta-lactamase in VIM-2 selectivity screen; 1,300 tested, under 10 active; inhibition, % at 5.6 µM; purified IMP-1, nitrocefin hydrolysis, epi-absorbance fluorescence; shares compounds with VIM-2 inh; call rule not given here
# VIM-2 FRET inh = VIM-2 FRET inhibition, artifact counter-screen | shares compounds with VIM-2 inh | purified VIM-2, CCF2 FRET substrate hydrolysis | inhibition, % at 5.6 µM | 1,300 compounds, 23% hits;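 active = inhibition above the mean of all tested compounds plus 3 SD, cut at about 19% in these data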
# TEM-1 counter = selectivity counter-screen for VIM-2 inhibitors: E. coli TEM-1 inhibitors | shares compounds with VIM-2 inh | Purified TEM-1, nitrocefin hydrolysis, epi-absorbance fluorescence | inhibition, % at 5.6 µM | 1,300 compounds, 3% hits | AID 1866;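 active = inhibition above that campaign's mean inhibition plus 3 SD, cut at about 0.46% in these data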
# VIM-2 confirm 2 = confirmation of P. aeruginosa VIM-2 metallo-beta-lactamase inhibitors; shares compounds with VIM-2 inh; inhibition, % at 5.6 µM; purified VIM-2, nitrocefin hydrolysis, epi-absorbance; 1,300 compounds, 96% hits;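 active = inhibition of the VIM-2 beta-lactamase enzyme above about 11% from the earlier first-round screen, limit read from the data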
# Hits are given with their value; – = inactive; · = no result shown.
SMILES,PLCg1 inh,IMP-1 inh-1,VIM-2 inh,PLCb3 inh,PvdQ acylase,IMP-1 inh-2,VIM-2 FRET inh,TEM-1 counter,VIM-2 confirm 2
CC(=O)NCCn1c(SCC(=O)c2ccccc2)nc2ccccc2c1=O,–,–,14,–,–,–,24,–,20
CCOC(=O)c1c(-c2ccc(-c3ccccc3)cc2)csc1NC(=O)CNCCN(C)C,–,–,17,–,–,–,–,–,27
COc1ccc(/C=C2\CC3(OC(=O)C4CCCC4)CCCN2C3)cc1 (centres undefined),–,·,·,–,·,·,·,·,·
CCc1cc(=O)oc2cc(OCC(=O)NCCCn3ccnc3)c(Cl)cc12,–,–,23.6,–,–,–,–,–,34.6
CCOC(=O)c1cnc2c(C)c(Cl)ccc2c1NCCCN1CCOCC1,–,–,16,–,–,–,–,–,25
CNC(C#Cc1ccccc1)c1ccccc1C(F)(F)F (centres undefined),–,·,·,–,·,·,·,·,·
C=CCN(C)C(C#Cc1ccccc1)c1ccccc1C(F)(F)F (centres undefined),–,·,·,–,·,·,·,·,·
O=C(O)c1ccccc1Sc1ncnc2sc3c(c12)CCC3,–,–,29,–,–,–,61,–,37
CCCCCCn1c(-c2cccs2)n[nH]c1=S,–,–,72,–,–,–,83,–,76
Oc1ccc(-c2nccc(-c3ccc(F)cc3)n2)cc1,–,–,15.8,–,–,–,–,–,30.8
Cc1cc(C)c2nc3nc(C)c(C)cc3c(N)c2c1,–,–,18,–,–,–,–,–,29
CCOC(=O)c1cnc2ccc(OC)cc2c1Nc1ccc(N2CCN(C)CC2)cc1,–,–,76,–,–,–,–,–,85
CN1CCN(c2ccc(NC(=O)COc3ccccc3Cl)cc2)CC1,–,–,20,–,–,–,–,–,40
CN(C)CCCSc1nc(-c2ccccc2)nc2c1CCC2,–,–,35,–,–,–,–,–,57
Cc1cccnc1CN1CCN(C(=O)c2cc(COc3ccc4ncccc4c3)on2)CC1,–,–,47.8,–,–,–,–,–,63.8
CCOc1ccc(-c2cc(C(=O)NCc3cc(OC)cc(OC)c3)[nH]n2)c(C)c1,–,·,·,–,·,·,·,·,·
COc1cccc(/C=C2/Sc3ccc(C(=O)NCCCN4CCCC4)cc3NC2=O)c1,–,–,16.1,–,–,–,43.1,–,28.4
COC(=O)c1oc2nc(C)cc(C)c2c1N,–,–,15,–,–,–,–,–,14
O=C(c1cccc(F)c1F)N1CCCC(c2nc(-c3cccs3)no2)C1 (centres undefined),–,·,·,–,·,·,·,·,·
Cc1ccc(-c2nn3c(C)nnc3c3ccccc23)cc1S(=O)(=O)NCCN1CCOCC1,–,–,42,–,–,–,–,–,58
O=C(OCC(=O)c1c[nH]c2ccccc12)c1ccc(Br)o1,·,–,–,·,–,·,·,·,·
CCN(C(=O)[C@@H](C1CC1)[C@@H](O)c1ccc(Cl)cc1)c1ccccc1,–,·,·,–,·,·,·,·,·
Cc1nnc2c(SC(C)C)nc3ccccc3n12,–,–,13.5,–,–,–,–,–,22.3
Clc1ccc(-n2c(SCc3cccc4ccccc34)nnc2-c2ccccc2)cc1,–,·,·,–,·,·,·,·,·
CC1(C)CC(=O)C=C(Nc2ccccc2NC(=O)c2ccc(F)cc2F)C1,–,·,·,–,·,·,·,·,·
SMILES,PLCg1 inh,IMP-1 inh-1,VIM-2 inh,PLCb3 inh,PvdQ acylase,IMP-1 inh-2,VIM-2 FRET inh,TEM-1 counter,VIM-2 confirm 2
COC(CNC(=O)[C@H](Cc1ccccc1)NCC(=O)NC1CCCCC1)OC,–,·,·,–,·,·,·,·,·
COc1ccc(COCC(O)CN2CCC(CN3C(=O)c4cccc5cccc(c45)C3=O)CC2)cc1OC (centres undefined),–,–,14,–,–,–,–,–,27
C[C@H]1[C@@H](N(C)Cc2cccs2)CC[C@@]23CCCN2C(=O)CCC[C@@H]13,–,·,·,–,·,·,·,·,·
Cn1c(=O)[nH]c(=O)c2c1nc(SCCN1CCOCC1)n2Cc1ccccc1,–,–,–,–,–,·,·,·,·
CCCCCCCCN1C(=O)[C@@H](CC(=O)NCC2CCCCC2)C[C@@]2(C(=O)OC)C1=C[C@H](C(C)(C)C)O[C@@H]2C,–,·,·,–,·,·,·,·,·
CCCCc1c(-c2ccccc2OC)ncn1C1CCCCC1,–,·,·,–,·,·,·,·,·
Cc1ccc(CN2CCCCC(NC(=O)c3cccc(F)c3)C2=O)cc1 (centres undefined),–,·,·,–,·,·,·,·,·
CN(C(=O)[C@@H]1CC=C[C@@H]2CCN(C3CCCCC3)C(=O)[C@@H]21)c1ccccc1,–,·,·,–,·,·,·,·,·
COc1ccc(N2CCN(C(CNC(=O)C(=O)NCCC3=CCCCC3)c3ccco3)CC2)cc1 (centres undefined),–,–,–,–,–,·,·,·,·
COc1ccc(CCNC(=O)c2cc3c(=O)n4ccccc4nc3n(CC3CCCO3)c2=N)cc1OC (centres undefined),–,–,–,–,–,·,·,·,·
COc1ccc(C(=O)NCCCn2ccnc2)cc1,–,–,–,–,–,·,·,·,·
CCN(CC)c1nc(-c2ccc(C(=O)NN)cc2)nc(-c2ccc(C(=O)NN)cc2)n1,–,–,75,–,–,–,–,–,85
COc1ccc(OC)c(S(=O)(=O)NC(=O)C2(C)CCN2C(=O)Cc2ccccc2Cl)c1 (centres undefined),–,·,·,–,·,·,·,·,·
CCCn1c(C(C)C)n[nH]c1=S,–,–,26.4,–,–,–,54.1,–,35.3
COC(=O)[C@H](CC(C)C)N1Cc2nnn(Cc3ccccc3)c2-c2ccccc2S1(=O)=O,–,·,·,–,·,·,·,·,·
CCCC1CCC2(CCCN2CCOC(=O)Nc2ccc(Br)cc2)CC1 (centres undefined),–,·,·,–,·,·,·,·,·
Cc1cc(N2C(=O)CC(N3CCN(c4ccc(C(=O)c5cccs5)cc4)CC3)C2=O)no1 (centres undefined),–,–,13,–,–,–,–,–,–
CCCCn1c(-c2nn(C)cc2Cl)n[nH]c1=S,–,–,39,–,–,–,66,–,48
Cn1c(Cn2c(C(F)(F)F)nc3ccccc32)nc2ccccc21,·,–,–,·,–,·,·,·,·
O=C(COc1cc2oc(=O)c3c(c2cc1Cl)CCC3)NCCCn1ccnc1,–,–,29.5,–,–,–,–,–,44.1
COc1ccc(-c2cc(-c3nnc(SCC(=O)N4CCOCC4)n3N)[nH]n2)cc1,–,·,·,–,·,·,·,·,·
